Activity and Reduction data for four compounds are collected here from ChEMBL document CHEMBL1145052, “Design and synthesis of novel pyridoxine 5'-phosphonates as potential antiischemic agents” (J Med Chem, 2003).

For assay [1], the species on record is Rattus norvegicus. As to the kind of experiment: Inhibitory activity against ATP receptor in isolated perfused rat heart.
Assay [2] is filed under the species Rattus norvegicus. As to the kind of experiment: Glucose oxidation was measured using [C14] Glucose in perfusing rat heart. It counts as functional. Summed up: (§1)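 Isolated, spontaneously beating rat hearts under aerobic perfusion for 60 min. Test agents perfused at 1 mM, DCA positive control at 3 mM, untreated controls; n = 6 hearts per group. [3H]-palmitate and [14C]-glucose perfused together to measure fatty acid and glucose oxidation simultaneously.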

Assay [3] is filed under the species Rattus norvegicus. As to the kind of experiment: Fatty acid oxidation was measured using [3H]- palmitate in perfusing rat heart. In kind it is functional. Summed up: as §1
The subject of assay [4] is Rattus norvegicus. As to the kind of experiment: Ability of compound to reduce the infarct size in rat administered via bolus at 0.02 mmol/kg. It counts as functional. Summed up: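 Male Wistar rats, carotid artery and jugular vein cannulated, LAD snare placed, 30 min stabilization. Bolus injection 0.02 mmol/kg given 5 min before LAD occlusion; saline infusion controls. 25 min ischemia, 2 h reperfusion. Area at risk delineated with Evans blue (2% w/v). AR pieces stained with NBT (0.5 mg/mL) for 40 min at 37 °C. Infarct size expressed as % of AR.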

Regarding `Cc1ncc(COP(=O)(O)O)c(C=O)c1O` [PYRIDOXAL PHOSPHATE ANHYDROUS], the Activity in assay [1] was determined as 10 µM; in assay [2] it was 2253; in assay [3], 398. In addition, the Reduction in assay [4] turned out to be 33%.

Consider `Cc1ncc2c(c1O)COC2(O)C(F)(F)P(=O)(O)O` (centres undefined), for which the Activity stood at 2339 in assay [2] and 414 in assay [3]. The same compound displayed a Reduction in assay [4] of 46%.

Regarding `Cc1ncc(CP(=O)(O)O)c(O)c1O`, the Reduction in assay [4] is recorded as 20%.

On to `Cc1ncc(C(O)P(=O)(O)O)c(O)c1O` (centres undefined), for which the Reduction in assay [4] came to 19%.
